hiPSC survival – hiPSC single-cell survival enhancement; ATPlite luminescence; 100% = ROCK inhibitor wells, 0% = DMSO; survival enhancement, % at 20 µM; hit rate 0.044% among 360,000; in the data active means survival enhancement above about 18%;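 further: cells exposed to compounds for 16 hours before the ATP read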
MT1-MMP act inh – MT1-MMP (human) activation inhibition. GFP/RFP ratio change, % at 20 µM. HT1080 RFP-PRO-GFP cells, GFP/RFP ratio fluorescence, overnight; percent of plate control window, DMSO zero. hit rate 0.061% among 360,000. P50281. AID 651647;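 active means GFP/RFP ratio change of at least 30% with cell ATP level not reduced by more than half and red fluorescence within 50% of control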
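Assay system: HT1080 cells carrying an RFP-PRO-GFP reporter | Dosing: Single dose of 20 µM compound, 1% DMSO final | Incubation: Cells overnight before dosing, compound overnight, 37 °C, 5% CO2 | Evaluation: GFP/RFP fluorescence ratio | Control set: DMSO and RFP-L50D-GFP cell wells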
CendR NRP1 mod – alters CendR peptide binding to human NRP-1; AID 602438; FAM-RPARPAR peptide binding to NRP-1, fluorescence polarization; O14786; hit rate 0.85% among 360,000; inhibition, % at 25 µM;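 active means inhibition or corrected inhibition above about 18%, plus a signal ratio from 0.5 to 1.5, limit read from the data, passing the limit was not always enough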
Target sequence (O14786 whole entry, looked up): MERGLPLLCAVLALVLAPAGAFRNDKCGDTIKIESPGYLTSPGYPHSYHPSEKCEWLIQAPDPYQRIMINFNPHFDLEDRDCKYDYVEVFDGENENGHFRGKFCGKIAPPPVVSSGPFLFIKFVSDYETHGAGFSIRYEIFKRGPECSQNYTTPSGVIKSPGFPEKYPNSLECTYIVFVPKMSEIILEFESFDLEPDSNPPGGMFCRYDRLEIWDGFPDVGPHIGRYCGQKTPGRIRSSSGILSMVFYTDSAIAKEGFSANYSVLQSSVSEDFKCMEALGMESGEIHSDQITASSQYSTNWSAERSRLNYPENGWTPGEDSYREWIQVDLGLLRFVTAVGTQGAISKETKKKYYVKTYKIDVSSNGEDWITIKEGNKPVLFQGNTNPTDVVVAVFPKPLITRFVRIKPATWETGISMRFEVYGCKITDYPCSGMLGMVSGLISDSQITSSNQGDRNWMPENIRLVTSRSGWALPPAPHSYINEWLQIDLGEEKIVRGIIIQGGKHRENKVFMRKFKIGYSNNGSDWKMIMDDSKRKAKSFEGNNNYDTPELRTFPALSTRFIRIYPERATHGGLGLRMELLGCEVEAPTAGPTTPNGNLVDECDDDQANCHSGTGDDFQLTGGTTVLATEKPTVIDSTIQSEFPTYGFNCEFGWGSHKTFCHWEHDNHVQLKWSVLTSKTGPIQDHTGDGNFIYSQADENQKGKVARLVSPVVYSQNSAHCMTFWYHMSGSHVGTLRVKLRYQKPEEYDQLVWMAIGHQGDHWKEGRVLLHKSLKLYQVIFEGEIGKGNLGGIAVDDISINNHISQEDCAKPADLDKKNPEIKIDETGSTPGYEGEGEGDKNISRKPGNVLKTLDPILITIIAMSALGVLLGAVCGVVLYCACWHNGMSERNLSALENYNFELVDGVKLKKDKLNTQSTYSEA
SKN-1 inh – C. elegans SKN-1 inhibition. C. elegans VP596 Pgst-4::GFP/RFP ratio, acrylamide-induced, 24 h. inhibition, % at 21.8 µM. hit rate 0.49% among 360,000. AID 624304;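 active means interference check ratio from 0.5 to 1.5 plus GFP to RFP signal ratio inhibition reaching or exceeding a fixed threshold, cut at about 30% in these data, passing the limit was not always enough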
The depositor's hits bear a star; · = no result given. This is a sample that favours compounds with a hit; in the whole collection about 1.4% have one here.

SMILES	hiPSC survival	MT1-MMP act inh	CendR NRP1 mod	SKN-1 inh
COc1ccc2nc(-c3ccccc3)nc(SC)c2c1	-2	-1	-9	5
COC(=O)CN1C(=S)N(c2ccc(OC)cc2)C(=O)/C1=C/c1ccc(N2CCOCC2)cc1	-3	-134	-153	37*
Cn1c(CCN2CCCC2)nc2cc(NC(=O)COc3ccc(Cl)cc3)ccc21	-1	1	19*	12
Cc1c(C(=O)OCC(=O)Nc2ccc(C(N)=O)cc2)cccc1[N+](=O)[O-]	22*	1	3	-8
Cc1ccc(NC(=S)NNc2ccc([N+](=O)[O-])cc2S(=O)(=O)Nc2ccccc2C(=O)O)cc1C	0	4	-10	-5
CCCCCSc1nc(C)c(CC(=O)O)c(=O)[nH]1	0	1	20*	6
O=C(c1ccc(S(=O)(=O)Nc2ccccc2Cl)cc1)N1CCOCC1	1	2	26*	11
COc1cc2c(cc1OC)[C@@H](NC(=O)CCc1ccccc1)[C@H](OCc1ccccc1)C2	2	5	11	35*
COc1ccc(NC(=S)N(CCc2c(C)[nH]c3ccc(C)cc23)Cc2cccnc2)cc1	4	-3	5	-5
Cc1ccc(NC(=O)CSc2nnc(-c3ccccc3Br)o2)cc1C	-1	2	-4	-4
O=C1OC(c2ccccc2)(c2cc(Br)ccc2O)c2ccccc21 (stereo not drawn)	-1	4	1	6
C[N+](C)(CC#Cc1ccccc1)CC(=O)c1ccc(Cl)cc1	1	0	-18	5
CCN(CC(=O)Nc1ccccc1C(F)(F)F)C(=O)c1ccc(NC(=O)c2cccs2)cc1	-1	1	3	47*
Cc1ccc(-n2[nH]c(C)c(C=Nc3ccc4[nH]c(=O)[nH]c4c3)c2=O)cc1	-1	19	30*	8
O=c1[nH][nH]c2cc(=O)n(-c3cccc(C(F)(F)F)c3)nc12	3	7	26*	8
CCCCn1c(=O)[nH]c(=O)c2c1nc(Cn1ncc(Cl)c(Cl)c1=O)n2CCC	20*	-12	-19	-14
COC(=O)C1=C(C(=O)OC)[C@@H]2N(C)c3ccc(OC)cc3[C@@]23C[C@@H](C(=O)OC)N(C(=O)c2ccc(Br)cc2)C3=N1	1	-1	-1	9
CCC(c1nnnn1-c1ccc(OC)cc1)N1CCN(C/C=C/c2ccccc2)CC1 (stereo not drawn)	-2	-3	4	20
CCOc1ccc2nc(NC(=O)c3ccco3)sc2c1	-1	2	-9	35*
O=C1N[C@@H](c2ccccc2)COC(=O)[C@@H](Cc2ccc(F)cc2)CC/C=C/C[C@H]1CC(=O)N(CCO)Cc1ccccc1	-1	-1	-5	-6
O=C(COC(=O)Cc1n[nH]c(=O)c2ccccc12)Nc1c(Br)cc([N+](=O)[O-])cc1Br	0	-2	24*	8
CC(=O)N=C1SC2CS(=O)(=O)CC2N1c1ccccc1Cl (stereo not drawn)	-1	-5	0	23
CC1=[N+](C)N(c2ccccc2)C(=O)C1N=Cc1c(Cl)cccc1Cl (stereo not drawn)	-1	0	4	7
Cc1ccc(S(=O)(=O)N2CCN(CC(=O)N(CC(C)C)c3c(N)n(CC(C)C)c(=O)[nH]c3=O)CC2)c(C)c1	1	-1	49*	4
COc1ccc(-c2cc(-c3ccc(C)cc3)n[nH]2)c(O)c1	0	2	6	39*
SMILES	hiPSC survival	MT1-MMP act inh	CendR NRP1 mod	SKN-1 inh
Cc1ccc(NC(=O)CSc2nc3sc(C)cc3c(=O)n2C)cc1	0	5	6	-7
CCCCOc1ccc(C(=O)NC)cc1	0	0	6	28*
O=C1NC[C@@H](c2ccccc2)OC(=O)[C@@H](Cc2ccc(F)cc2)CC/C=C/C[C@@H]1CC(=O)N(CCO)Cc1ccccc1	0	4	31*	30
CCOc1ccc(S(=O)(=O)Nc2ccc(C(=O)NCC(C)(C)N3CCOCC3)cc2)cc1	0	0	21*	3
O=C(COc1ccc(Br)cc1CO)Nc1ccc(S(=O)(=O)N2CCCCC2)cc1	0	2	25*	-14
CCC(C)NS(=O)(=O)c1ccc(S(=O)(=O)N(CC(=O)Nc2ccccc2)Cc2ccco2)cc1 (stereo not drawn)	-2	4	-5	-3
N#CC(c1ccccc1)c1ccc2c(C(F)(F)F)cc(C(F)(F)F)nc2n1 (stereo not drawn)	4	1	-8	18
Clc1ccc(CSc2ccc(-c3ccco3)nn2)cc1	0	0	4	15
CCc1nc2ccc(C(=O)N3CCN(C(=O)c4ccco4)CC3)cn2c1N(C)Cc1cccs1	1	1	14	-4
NC(=O)[C@H]1CC2(CC(c3cccc(NC(=O)CC(c4ccccc4)c4ccccc4)c3)=NO2)CN1C(=O)C(c1ccccc1)c1ccccc1 (stereo partly drawn)	5	-1	30*	7
Brc1ccc(-c2csc(N/N=C/c3ccco3)n2)cc1	0	2	8	65*
Cc1ccsc1C(=O)N1CCCC(CCC(=O)NCc2ccccc2F)C1 (stereo not drawn)	0	3	8	12
CCCNC(=O)C(Cc1ccccc1)NC(=O)c1ccc(C(C)(C)C)cc1 (stereo not drawn)	1	-3	26*	5
CC(=O)Nc1cccc(C(=O)OCC(=O)c2ccccc2Cl)c1	0	1	2	0
O=C(CSc1nnc2c(n1)[nH]c1ccc(F)cc12)N1CCOCC1	0	6	0	-3
O=C(c1cn[nH]c1)N1CCc2c([nH]c3ccccc23)C1c1c(F)cccc1Cl (stereo not drawn)	2	-3	40*	1
Cc1ccc(N=Nc2ccc(O)c3ncccc23)cc1C	-3	11	14	9
CC1CCCC(NC(=O)CCC(=O)c2ccc(F)cc2)C1C (stereo not drawn)	0	-3	26*	-8
Cc1[nH]nc(N=CC2=C(O)CC(c3ccco3)CC2=O)c1-c1ccccc1 (stereo not drawn)	0	6	6	-8
O=C(CNC(=O)c1ccc(Br)cc1)NCC(=O)OCC(=O)c1ccc(F)cc1	0	-4	26*	14
O=C(c1ccccc1)C1CC1c1ccccc1 (stereo not drawn)	-2	-2	38*	5
O=c1oc(/C=C/c2ccccc2)nc2sc3c(c12)CCC3	-4	5	25*	-12
COCCCNC(=O)/C=C/[C@H]1O[C@@H](n2cnc3c(NC(=O)c4ccccc4)ncnc32)[C@H](O)[C@@H]1O	-2	1	-1	8
COC(=O)c1c(NC(=O)CN2CCN(Cc3ccc4c(c3)OCO4)CC2)sc(C)c1C	-1	3	3	36*
CC(=O)c1ccc(-n2nncc2-c2ccc([N+](=O)[O-])cc2)cc1	0	-2	1	59*
CN(NC(=O)COc1ccccc1)c1ccccc1	5	2	-1	9
O=C(/C=C/[C@H]1O[C@@H](n2cnc3c(NC(=O)c4ccccc4)ncnc32)[C@H](O)[C@@H]1O)NCc1cccs1	-1	2	18*	5
C(=N\Nc1nc(-c2ccccc2)cs1)/c1ccco1	0	-1	-3	47*
CCc1ccc(S(=O)(=O)/N=C2\C=C(NS(=O)(=O)c3ccccc3)C(=O)c3ccccc32)cc1	0	5	16	-8
N=c1oc2ccc3ccccc3c2cc1-c1nc(-c2ccccc2)cs1	-1	-4	135	7
